# A selection: hits, their analogues and other compounds. The true share with any hit is near 1.1%.
# Arrestin-AP2 inh: human beta-arrestin and AP2 interaction inhibition; FITC-arrestin peptide / GST-AP2 beads, flow cytometry; AP2 beta2 appendage carries R879A mutation; inhibition, % at 10 µM; 0.31% of 340,000 active;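 active means inhibition above a set limit, near 3 SD of compounds lacking own fluorescence, cut at about 54% in these data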
#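 Measured by: flow cytometry, FL1 (488/535 nm); Material: AP2 appendage R879A on GSH beads; Evaluation: percent response; Timing: pre-incubation 12 min, peptide binding 1 h, room temperature; Also added: 50 nM FITC-arrestin peptide; Medium: PBS with 0.05% Tween 20 and 0.1% BSA.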
# FAS-TE inh: blocks the thioesterase domain of human fatty acid synthase; P49327; recombinant FAS-TE, OMFH fluorogenic substrate, fluorescence endpoint; inhibition, % at 15 µM; 0.67% of 360,000 active; AID 602261;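 active means compounds whose normalised, plate-corrected inhibition of enzyme fluorescence in the single-dose primary screen is 50% or more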
# Target sequence (P49327 whole entry, looked up, the tested form may be a part): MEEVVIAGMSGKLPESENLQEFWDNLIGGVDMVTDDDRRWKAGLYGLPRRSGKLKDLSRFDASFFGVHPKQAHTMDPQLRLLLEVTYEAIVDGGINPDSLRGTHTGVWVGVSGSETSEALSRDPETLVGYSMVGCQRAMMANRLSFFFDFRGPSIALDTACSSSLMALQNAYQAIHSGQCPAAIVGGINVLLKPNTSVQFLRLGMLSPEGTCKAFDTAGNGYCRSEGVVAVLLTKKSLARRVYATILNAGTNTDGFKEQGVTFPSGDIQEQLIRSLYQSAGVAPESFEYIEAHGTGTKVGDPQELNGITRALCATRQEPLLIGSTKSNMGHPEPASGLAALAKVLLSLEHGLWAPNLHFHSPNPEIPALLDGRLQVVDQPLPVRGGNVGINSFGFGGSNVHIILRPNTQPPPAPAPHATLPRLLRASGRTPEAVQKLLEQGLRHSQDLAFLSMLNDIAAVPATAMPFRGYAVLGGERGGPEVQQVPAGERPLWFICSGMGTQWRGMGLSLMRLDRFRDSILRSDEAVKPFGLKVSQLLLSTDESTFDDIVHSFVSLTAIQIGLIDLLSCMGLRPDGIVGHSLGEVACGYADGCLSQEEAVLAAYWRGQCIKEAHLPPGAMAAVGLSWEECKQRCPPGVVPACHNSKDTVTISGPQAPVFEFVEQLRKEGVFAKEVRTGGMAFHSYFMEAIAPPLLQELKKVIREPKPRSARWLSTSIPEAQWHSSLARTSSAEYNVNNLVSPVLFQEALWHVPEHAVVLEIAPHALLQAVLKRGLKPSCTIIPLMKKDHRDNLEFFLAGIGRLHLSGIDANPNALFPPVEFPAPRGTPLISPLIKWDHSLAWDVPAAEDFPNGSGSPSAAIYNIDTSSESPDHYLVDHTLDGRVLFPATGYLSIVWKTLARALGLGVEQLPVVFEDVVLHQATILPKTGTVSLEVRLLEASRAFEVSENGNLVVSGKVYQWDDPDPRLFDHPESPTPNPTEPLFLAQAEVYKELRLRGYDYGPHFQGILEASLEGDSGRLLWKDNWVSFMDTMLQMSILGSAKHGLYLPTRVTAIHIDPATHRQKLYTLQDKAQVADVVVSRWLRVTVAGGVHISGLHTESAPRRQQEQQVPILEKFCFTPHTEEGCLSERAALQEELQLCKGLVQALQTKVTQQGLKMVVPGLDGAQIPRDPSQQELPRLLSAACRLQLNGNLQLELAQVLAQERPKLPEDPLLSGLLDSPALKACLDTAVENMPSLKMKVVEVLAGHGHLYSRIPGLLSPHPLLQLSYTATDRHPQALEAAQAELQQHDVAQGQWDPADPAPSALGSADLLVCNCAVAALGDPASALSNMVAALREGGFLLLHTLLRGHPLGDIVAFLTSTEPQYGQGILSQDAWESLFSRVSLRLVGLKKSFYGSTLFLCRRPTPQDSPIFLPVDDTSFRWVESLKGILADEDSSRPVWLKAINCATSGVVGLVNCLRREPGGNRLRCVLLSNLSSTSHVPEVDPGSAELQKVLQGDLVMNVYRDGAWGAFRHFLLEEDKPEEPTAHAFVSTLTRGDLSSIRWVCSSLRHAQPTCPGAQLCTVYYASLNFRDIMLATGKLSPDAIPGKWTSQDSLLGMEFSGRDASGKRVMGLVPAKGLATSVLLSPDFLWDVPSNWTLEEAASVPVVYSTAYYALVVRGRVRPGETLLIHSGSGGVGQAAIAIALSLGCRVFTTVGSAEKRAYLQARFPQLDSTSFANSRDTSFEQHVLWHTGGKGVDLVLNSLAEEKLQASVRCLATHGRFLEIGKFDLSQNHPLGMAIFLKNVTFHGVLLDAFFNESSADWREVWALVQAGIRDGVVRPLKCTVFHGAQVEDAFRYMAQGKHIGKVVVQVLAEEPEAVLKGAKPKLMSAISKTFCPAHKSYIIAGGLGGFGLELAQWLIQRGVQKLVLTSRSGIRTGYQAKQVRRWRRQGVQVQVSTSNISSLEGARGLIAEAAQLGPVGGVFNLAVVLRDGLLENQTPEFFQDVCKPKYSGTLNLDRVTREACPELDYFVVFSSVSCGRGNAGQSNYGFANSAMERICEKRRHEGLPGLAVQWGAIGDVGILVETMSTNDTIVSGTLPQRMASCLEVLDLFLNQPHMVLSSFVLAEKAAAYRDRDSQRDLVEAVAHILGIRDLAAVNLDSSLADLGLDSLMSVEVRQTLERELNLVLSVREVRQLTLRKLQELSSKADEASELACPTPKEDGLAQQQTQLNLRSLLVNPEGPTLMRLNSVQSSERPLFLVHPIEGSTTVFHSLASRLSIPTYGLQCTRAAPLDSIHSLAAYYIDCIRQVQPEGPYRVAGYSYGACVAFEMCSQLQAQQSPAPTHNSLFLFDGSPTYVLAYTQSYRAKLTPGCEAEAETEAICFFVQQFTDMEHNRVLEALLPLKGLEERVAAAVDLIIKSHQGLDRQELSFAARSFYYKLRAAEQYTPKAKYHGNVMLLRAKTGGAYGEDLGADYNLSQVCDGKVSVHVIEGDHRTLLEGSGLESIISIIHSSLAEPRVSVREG
# SENP1 FRET inh: blocks the human SENP1 SUMO protease catalytic domain. recombinant SENP1 catalytic domain, CyPet-SUMO1-YPet FRET cleavage. inhibition, % at 10 µM. 0.21% of 360,000 active. AID 624204;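 active means inhibition at least 30% at 10 µM, raw YFP signal under a set limit, fluorescence ratio 0.5 to 1.5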
#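 Test system: human SENP1 catalytic domain; medium: Tris pH 8 buffer plus EDTA, NaCl, BME, BSA, NP40, catalase; incubation: 50 min reaction at room temperature; technique: FRET, CFP and YFP emission; controls: no-enzyme low control and enzyme-plus-DMSO high control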
# GASC-1 inh: blocks human GASC-1 demethylase activity | inhibition, % at 2.35 µM | 0.069% of 330,000 active | GST-JMJD2C(1-420) H3K9me3 demethylation, DELFIA europium;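 active means more than half of a compound's replicate wells show inhibition beyond 50%, single wells judged on their own value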;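 further: signal counts dimethyl H3K9 product captured on neutravidin plate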
# Arr AP2 CP1: human beta-arrestin and AP2 interaction inhibition, cherry pick; GST-AP2 beads, FITC arrestin peptide binding, flow cytometry; GST-fused beta2-adaptin appendage, R879A mutant; AID 504908; 2% of 1,300 active; shares compounds with Arrestin-AP2 inh; inhibition, % at 10 µM;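 active means inhibition above a set limit, roughly 3 SD of non-fluorescent compound noise, cut at about 38% in these data; inactive means inhibition at or below that limit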;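 further: loss of bead fluorescence from 50 nM FITC arrestin peptide bound to appendage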
# GST GSH counter: counter-screen for beta-arrestin AP2 inhibitors: GST-GSH bead binding; 2% of 1,300 active; GST-fluorescein binding to GSH beads, fluorescence; inhibition, % at 10 µM; AID 588338; shares compounds with Arrestin-AP2 inh;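 active means inhibition above 50%, about 3 SD of the inhibition seen with non-fluorescent compounds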;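 further: fluorescein maleimide labelled GST captured on 4 micron glutathione beads; higher means more loss of bead fluorescence from quenching or blocked binding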
# FAS-TE conf: FAS thioesterase (human) inhibition, confirmation | AID 624325 | recombinant FAS-TE, OMFH fluorogenic substrate, fluorescence | 45% of 2,300 active | shares compounds with FAS-TE inh | inhibition, % at 15 µM;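 active means compounds inhibiting the enzyme by at least 50% at 15 µM in any one of the replicates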
# A number is an active result; . = inactive; / = no result given.
SMILES,Arrestin-AP2 inh,FAS-TE inh,SENP1 FRET inh,GASC-1 inh,FAS-TE conf,others
OCCOCCN1CCN(C2=Nc3ccccc3Sc3ccccc32)CC1,.,.,.,.,/,
Cc1ccc(NC(=O)C2(c3ccc([N+](=O)[O-])cc3)CCCC2)cc1,.,60,.,.,51,
COc1ccc2c(c1)CCCC2=O,.,.,.,/,/,
COc1ccc([C@H](OC)[C@@]2(Cc3ccc(O)cc3)N=C(N)N(C)C2=O)cc1,.,.,.,.,/,
Cc1nc(/N=C(\N)NC(=O)N2c3ccccc3Sc3ccccc32)nc2ccccc12,.,68,.,.,.,
CN(CCc1ccccc1)C(=O)c1cccc(NC(=O)Cc2cccc(NC(=O)C3CCCN(S(=O)(=O)c4cccc([N+](=O)[O-])c4)C3)c2)c1 (stereo not given),.,.,.,/,/,
O=S(=O)(c1ccccc1)n1ccc(-c2cnc(-c3ccccc3)s2)n1,.,63,.,.,58,
CCOC(=O)CCCC(=O)Nc1ncnc2c1C(c1ccccc1)c1c(ccc3ccccc13)O2 (stereo not given),.,.,.,/,/,
C=CC[C@H](CC(=O)N[C@H](CO)Cc1ccccc1)C(=O)N[C@@H](COC(=O)[C@H](CC=C)CC(=O)OC(C)(C)C)Cc1c[nH]c2ccccc12,.,.,.,/,/,
COc1ccc(C(=O)NNC2=Nc3cccc4cccc2c34)cc1,.,.,.,.,/,
COc1ccc(C(=O)NC(C)CCc2ccccc2)cc1[N+](=O)[O-] (stereo not given),.,51.3,.,.,51.7,
O=C(O)CNC(=O)/C(=C/c1cccc([N+](=O)[O-])c1)NC(=O)c1ccco1,.,.,.,.,/,
O=C(Nc1ccc(F)cc1)c1nc(S(=O)(=O)Cc2ccccc2)ncc1Cl,.,57,.,.,58,
O=[N+]([O-])c1ccc(S(=O)(=O)Nc2ccc(-c3ccc(N4CCCC4)nn3)cc2)cc1,.,.,.,.,/,
Cc1c(Cl)cccc1NC(=O)Nc1ccccc1C(N)=O,.,.,.,.,/,
C[C@@]12C(=O)Nc3ccc(Cl)cc3C(=O)N1[C@H]1c3cc(Cl)ccc3OC[C@@H]1[C@@H]2c1ccccc1,.,77.4,.,.,.,
CN(C)S(=O)(=O)c1cccc(NC(=O)c2cc([N+](=O)[O-])ccc2N2CCCCC2)c1,.,59,.,.,55,
CCCCNC(=O)C(NC(=O)c1cccnc1OC)C(=O)c1ccccc1 (stereo not given),/,/,.,/,/,
Cc1sc(NC(=O)c2ccco2)c(C(Nc2ccccn2)c2ccccc2)c1C (stereo not given),.,60,.,.,.,
CC(C)N(C(=O)CN1CCN(C(=O)C2COc3ccccc3O2)CC1)C(C)C (stereo not given),.,.,.,.,/,
Cc1ccc([N+](=O)[O-])cc1S(=O)(=O)Nc1ccc(-c2ccc(N3CCCC3)nn2)cc1,.,54,.,.,51,
O=C(NC1CCN(Cc2cccc([N+](=O)[O-])c2)CC1)c1ccccc1,.,.,.,.,/,
CCc1ccc(-c2ccc3nnc(SC)n3n2)cc1,.,.,.,.,/,
Cc1c(OCc2nn[nH]n2)ccc2c(-c3ccccc3)cc(=O)oc12,.,76,.,.,86,
Cn1ncc2c(Nc3cccc(Cl)c3)nc(Nc3cccc(Cl)c3)nc21,.,57,.,.,.,
SMILES,Arrestin-AP2 inh,FAS-TE inh,SENP1 FRET inh,GASC-1 inh,FAS-TE conf,others
COc1ccc(NS(=O)(=O)c2ccc(F)c(Cl)c2)cn1,.,.,.,.,/,
O=C(Cc1ccc(S(=O)(=O)N2CCOCC2)s1)OCc1ccc(Cl)cc1,.,.,.,.,/,
Cc1cc(Cl)ccc1NC(=O)CCC(=O)N/N=C/c1cc([N+](=O)[O-])ccc1O,105,55,.,.,70,Arr AP2 CP1=.;GST GSH counter=.
COc1ccc(/C=C(\NC(=O)c2ccc([N+](=O)[O-])cc2)C(=O)NCCN2CCOCC2)cc1,.,64,.,.,73,
O=C(O)CC(NC(=O)CC(c1ccccc1)c1ccccc1)c1cccc([N+](=O)[O-])c1 (stereo not given),.,56.4,.,.,65.5,
CC(=O)c1c(C)oc2ccc(N(C(=O)C3CCCCC3)S(=O)(=O)c3cc([N+](=O)[O-])ccc3C)cc12,.,80,.,.,.,
O=C(Nc1ccc(Cl)cc1)C(Cl)C(=O)c1ccccc1 (stereo not given),.,77,.,.,87,
CCN(CC)S(=O)(=O)c1cccc(-c2n[nH]c(=S)n2/N=C/c2ccc(OC)cc2)c1,.,.,.,.,/,
C[C@@]12C(=O)N(Cc3ccco3)CC(=O)N1[C@H]1c3ccccc3OC[C@@H]1[C@@H]2c1ccccc1,.,.,.,.,/,
Cc1ccc(S(=O)(=O)Nc2cccc(-c3ccc(N4CCCCCC4)nn3)c2)c(C)c1,.,59,.,.,60,
CC(C)c1ccc(NC(=O)c2cc([N+](=O)[O-])ccc2N2CCOCC2)cc1,.,74,.,.,.,
Cc1[nH]c2ccccc2c1SCC(=O)N1CCN(c2ccccc2)CC1,.,.,.,.,/,
CC(=O)OCCCNc1cc(SCc2ccco2)c2nonc2c1[N+](=O)[O-],.,.,.,.,/,
Cc1ccc(S(=O)(=O)c2c(C)cc(C)nc2N2CCOCC2)cc1,.,.,.,.,/,
CN(Cc1ccccc1)C(=O)c1ccc(NC(=O)Cc2ccc(NC(=O)C3CCN(S(=O)(=O)c4cccc([N+](=O)[O-])c4)CC3)cc2)cc1,.,68,.,/,.,
CCO[C@H]1OC(C(=O)NCc2ccccc2)=C[C@@H](C2CCCCC2)[C@@H]1CCCO,.,57,.,.,63,
Cc1ccc(N(CC(=O)NC(C)C)C(=O)CCC(=O)Nc2nccs2)c(C)c1,.,.,.,.,/,
COc1ccc2c(c1)[C@H]1[C@H](CO2)[C@H](c2ccccc2)[C@]2(C)C(=O)Nc3ccc(Cl)cc3C(=O)N12,.,86.0,.,/,.,
Cc1ccc(S(=O)(=O)Oc2ccc(/C=C3/N=C(c4ccccc4)OC3=O)cc2)cc1,.,54,.,.,.,
COc1ccccc1Cc1c(-c2ccc(OC)c(OC)c2)nc2ccc(Cl)cn12,/,.,.,/,/,
Cc1ccc(N2C(=O)c3ccccc3C2=O)cc1,.,.,.,.,/,
C[C@@]12C(=O)Nc3ccccc3C(=O)N1[C@H]1c3cc(Cl)ccc3OC[C@@H]1[C@@H]2c1ccccc1,.,.,.,/,/,
COc1ccc(C(=O)N/C(=C\c2cn(S(=O)(=O)N(C)C)c3ccccc23)C(=O)NC(C)C)cc1,.,65,.,.,.,
